The species named for series [1] is Mus musculus. Put plainly: Binding affinity to prostanoid receptor in [8-14C]adenine-treated CD-1 mouse ovary assessed as increase in c-AMP production at 25 ug/ml after 30 mins by paper chromatographic analysis in presence of phosphodiesterase inhibitor theophylline relative to control. It is filed as tissue-based. The settings on record: Female gonad. In outline: (§1)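 Mouse ovaries, three per incubation (15-25 mg), preincubated 1 h at 37 °C with shaking in aerated Krebs-Ringer phosphate buffer pH 7.2 containing [8-14C]adenine. Theophylline and test compound (in Me2SO) were then added, with a further 30 min at 37 °C. Stopped with trichloroacetic acid, homogenized and centrifuged. [14C]-cAMP isolated, including paper chromatography. Result is fold increase over untreated ovaries.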

The species entered for series [2] is Mus musculus. The series is described as follows: Binding affinity to prostanoid receptor in [8-14C]adenine-treated CD-1 mouse ovary assessed as increase in c-AMP production at 100 ug/ml after 30 mins by paper chromatographic analysis in presence of phosphodiesterase inhibitor theophylline relative to control. It is filed as tissue-based. The settings on record: Female gonad. In outline: as §1

Series [3] is filed under the species Rattus norvegicus. The series is described as follows: Binding affinity to prostanoid receptor in rat lipocytes assessed as compound equivalent to cold PGE1 in displacing [3H]-PGE1 from receptor after 60 mins. It is filed as cell-based. In outline:
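Test compound incubated with 0.4 ng [3H]-PGE1 and 125 µg rat lipocyte binding preparation for 60 min at 37 °C. Bound [3H]-PGE1 then measured. Three test concentrations, run in duplicate.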

The species entered for series [4] is Mus musculus. Put plainly: Binding affinity to prostanoid receptor in [8-14C]adenine-treated CD-1 mouse ovary assessed as increase in c-AMP production at 1 ug/ml after 30 mins by paper chromatographic analysis in presence of phosphodiesterase inhibitor theophylline relative to control. The class given is tissue-based. The settings on record: Female gonad. In outline: as §1

For series [5], the species on record is Homo sapiens. The series is described as follows: Binding affinity to prostanoid receptor in [8-14C]adenine-treated human psoriatic skin slices assessed as increase in c-AMP production at 50 ug/ml after 30 mins by paper chromatographic analysis relative to control. In outline:
(§2)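 Psoriatic skin biopsied from patients off medication ≥48 h, under sc 1-2% lidocaine, and cut into 10-30 mg slices. Preincubated with [14C]adenine about 60 min at 22 °C, then 45 min at 37 °C, then 30 min at 37 °C with test compound. Stopped with TCA to 2.5%, then pulverized at -70 °C and homogenized. Supernatant [14C]-cAMP expressed as fold over unmedicated slices; average of four experiments.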

For series [6], the species on record is Homo sapiens. The series is described as follows: Binding affinity to prostanoid receptor in [8-14C]adenine-treated human psoriatic skin slices assessed as increase in c-AMP production at 100 ug/ml after 30 mins by paper chromatographic analysis relative to control. In outline: as §2
In series [7] the test system is Rattus norvegicus. Put plainly: Antihypertensive activity in spontaneous hypertensive rat model up to 40 mg/kg, po. It is filed as functional, organism-based. More on the design: dose 40 mg/kg. In outline: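 Spontaneously hypertensive rats dosed po at up to 40 mg/kg; antihypertensive effect assessed.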
For series [8], the species on record is Mus musculus. Put plainly: Binding affinity to prostanoid receptor in [8-14C]adenine-treated CD-1 mouse ovary assessed as increase in c-AMP production at 0.1 ug/ml after 30 mins by paper chromatographic analysis in presence of phosphodiesterase inhibitor theophylline relative to control. The settings on record: Female gonad. It is filed as tissue-based. In outline:
as §1

Series [9] is filed under the species Homo sapiens. The series is described as follows: Binding affinity to prostanoid receptor in [8-14C]adenine-treated human psoriatic skin slices assessed as increase in c-AMP production at 25 ug/ml after 30 mins by paper chromatographic analysis relative to control. In outline: as §2
Series [10] deals with Lymphocyte. Put plainly: Inhibition of antigen-induced lymphocyte (unknown origin) transformation at 1 ug/mL relative to control. It is filed as functional.
The species named for series [11] is Mus musculus. Put plainly: Binding affinity to prostanoid receptor in [8-14C]adenine-treated CD-1 mouse ovary assessed as increase in c-AMP production at 10 ug/ml after 30 mins by paper chromatographic analysis in presence of phosphodiesterase inhibitor theophylline relative to control. It is filed as tissue-based. Conditions: Female gonad. In outline: as §1

The subject of the next series is Canis familiaris. The series is described as follows: Antisecretory activity in dog assessed as reduction of gastric acid release at 12.3 mg/kg, po. It is filed as functional, organism-based. Also noted: dose 12.3 mg/kg. Conditions: Canis lupus familiaris, Stomach. In outline: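 Given orally to dogs at 12.3 mg/kg; gastric acid antisecretory effect assessed.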

Series [12] is filed under the species Homo sapiens. The series is described as follows: Binding affinity to prostanoid receptor in [8-14C]adenine-treated human psoriatic skin slices assessed as increase in c-AMP production at 200 ug/ml after 30 mins by paper chromatographic analysis relative to control. In outline:
as §2

Series [13] has as its target T1, 15-hydroxyprostaglandin dehydrogenase [NAD(+)] (Homo sapiens, UniProt P15428).
T1 sequence (P15428 whole entry): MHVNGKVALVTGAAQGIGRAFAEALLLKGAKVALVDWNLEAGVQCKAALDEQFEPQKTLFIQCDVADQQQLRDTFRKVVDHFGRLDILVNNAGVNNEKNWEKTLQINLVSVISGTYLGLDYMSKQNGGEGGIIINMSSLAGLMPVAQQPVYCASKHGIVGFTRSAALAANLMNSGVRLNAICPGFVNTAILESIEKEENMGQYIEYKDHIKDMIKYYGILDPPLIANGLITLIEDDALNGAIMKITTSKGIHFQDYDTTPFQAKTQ
The series is described as follows: Metabolic stability of the compound assessed as 15-hydroxyprostanoid dehydrogenase (unknown origin)-mediated metabolite formation. The class given is ADME.

The test system of series [14] is Lymphocyte. The series is described as follows: Inhibition of antigen-induced lymphocyte (unknown origin) transformation at 10 ug/mL relative to control. The class given is functional.
The species named for series [15] is Mus musculus. The series is described as follows: Binding affinity to prostanoid receptor in [8-14C]adenine-treated CD-1 mouse ovary assessed as increase in c-AMP production at 0.01 ug/ml after 30 mins by paper chromatographic analysis in presence of phosphodiesterase inhibitor theophylline relative to control. The settings on record: Female gonad. The class given is tissue-based. In outline: as §1

Series [16] is filed under the species Mus musculus. Put plainly: Binding affinity to prostanoid receptor in [8-14C]adenine-treated CD-1 mouse ovary assessed as increase in c-AMP production at 0.05 ug/ml after 30 mins by paper chromatographic analysis in presence of phosphodiesterase inhibitor theophylline relative to control. The class given is tissue-based. Conditions: Female gonad. In outline: as §1

The species named for series [17] is Homo sapiens. The series is described as follows: Binding affinity to prostanoid receptor in [8-14C]adenine-treated human psoriatic skin slices assessed as increase in c-AMP production at 10 ug/ml after 30 mins by paper chromatographic analysis relative to control. In outline:
as §2

The species entered for series [18] is Mus musculus. The series is described as follows: Binding affinity to prostanoid receptor in [8-14C]adenine-treated CD-1 mouse ovary assessed as increase in c-AMP production at 50 ug/ml after 30 mins by paper chromatographic analysis in presence of phosphodiesterase inhibitor theophylline relative to control. It is filed as tissue-based. The settings on record: Female gonad. In outline: as §1

The species entered for series [19] is Mus musculus. The series is described as follows: Binding affinity to prostanoid receptor in [8-14C]adenine-treated CD-1 mouse ovary assessed as increase in c-AMP production at 200 ug/ml after 30 mins by paper chromatographic analysis in presence of phosphodiesterase inhibitor theophylline relative to control. The settings on record: Female gonad. The class given is tissue-based. In outline:
as §1

The inhibition is how much of the control response was suppressed.

Structures are written as SMILES. The source made the active and inactive calls. No cut-off for these calls is given here.

Turning to `CCCCCC(O)CCCCCS(=O)(=O)CCCCCCCC(=O)O` (racemic), the fold change (FC) was 0.5 in the series listed under Mus musculus [1] and 1 in the series listed under Mus musculus [2].
Take `CCCCCC(O)CCCC(CCCCCCC(=O)O)[S+](C)[O-]` (mixture of isomers): the results for the fold change (FC) in the series listed under Mus musculus [1], in the series filed under Mus musculus [2] and in the series filed under Mus musculus [4] were 40, 57 and 4, respectively. Moreover, the INH in the series listed under Rattus norvegicus [3] is 7.14 µgequiv.
As to `CCCCCC(O)CCCC(CCCCCCC(=O)O)S(C)(=O)=O` (mixture of isomers), the fold change (FC) in the series listed under Homo sapiens [5] came to 3.4; in the series filed under Mus musculus [1] it was 27; in the series listed under Homo sapiens [6] it was 3.5; in the series filed under Mus musculus [8] it was 2; in the series listed under Homo sapiens [9] it was 2.5; in the series filed under Mus musculus [11], 24. In addition, the fold change (FC) in the series listed under Mus musculus [2] was 38; in the series listed under Homo sapiens [12], 2.7; in the series listed under Mus musculus [4] it was 14. Also, the result in the series with Rattus norvegicus [7] and with Canis familiaris was inactive. Further, in the series listed under Rattus norvegicus [3], the INH turned out to be 0.67 µgequiv. In addition, the inhibition at 1 µg/mL in the series on Lymphocyte [10] was 30%. The Stability entry in [13] was “Stable”. Also, in the series with Lymphocyte [14], testing at 10 µg/mL gave an inhibition of 88%.
Consider `CCCCCC(O)CCCC(CCCCCCC(=O)O)SCCO` (mixture of isomers), for which the fold change (FC) worked out at 4 in the series filed under Mus musculus [1], 14 in the series listed under Mus musculus [2] and 1.5 in the series filed under Mus musculus [4].
`CCCCCC(O)CCCC(CCCCCCC(=O)O)SC` (mixture of isomers): the figures for the fold change (FC) in the series listed under Mus musculus [1], in the series listed under Mus musculus [2] and in the series listed under Mus musculus [4] were 35, 24 and 2.5, respectively. In the series listed under Rattus norvegicus [3], the INH stood at 0.77 µgequiv.
Regarding `CCCCC[C@H](O)/C=C/[C@H]1[C@H](O)CC(=O)[C@@H]1CCCCCCC(=O)O` [ALPROSTADIL], the fold change (FC) in the series listed under Mus musculus [8] came to 25; in the series listed under Mus musculus [15] it was 8; in the series listed under Mus musculus [16], 29; in the series listed under Homo sapiens [17], 10; in the series filed under Mus musculus [4] it was 54. In the series with Lymphocyte [14], this molecule returned an inhibition at 10 µg/mL of 82%.
With `CCCCCC(O)CCCC(CCCCCCC(=O)O)S(=O)(=O)CCO` (mixture of isomers), the fold change (FC) in the series filed under Mus musculus [1] came to 2; in the series listed under Mus musculus [2] it was 10; in the series listed under Mus musculus [4], 0.7.
As for `CS(=O)(=O)C(CCCCCCC(=O)O)CCCC(O)COc1ccc(F)cc1` (stereo not drawn), the fold change (FC) is 23 in the series listed under Mus musculus [1], 27 in the series listed under Mus musculus [2] and 1 in the series listed under Mus musculus [4]. The INH in the series listed under Rattus norvegicus [3] was found to be 1.11 µgequiv.
For the molecule `CCCCC[C@H](O)CC[C@H]1CCC(=O)[C@@H]1CCCCCCC(=O)O`, the fold change (FC) is 26 in the series listed under Mus musculus [1], 19 in the series listed under Mus musculus [18], 25 in the series listed under Mus musculus [11] and 10 in the series listed under Mus musculus [4]. In the series filed under Rattus norvegicus [3], the INH came out at 10 ngequiv.
In the case of `CCCCCC(O)CCCC(CCCCCCC(=O)O)C(C)=O` (stereo not drawn), the fold change (FC) in the series filed under Mus musculus [1] is 14; in the series listed under Mus musculus [19], 16; in the series listed under Mus musculus [18], 16; in the series listed under Mus musculus [11], 11; in the series listed under Mus musculus [2], 23; in the series listed under Mus musculus [4] it was 2. The INH in the series filed under Rattus norvegicus [3] stood at 1700 ngequiv.

These data come from ChEMBL document CHEMBL3243919, “11,12-Secoprostaglandins. 3. 8-Alkylthio(sulfinyl and sulfonyl)-12-hydroxyalkanoic acids and related compounds” (J Med Chem, 1977).
